# Screening data deposited in PubChem by Sanford-Burnham Center for Chemical Genomics.
# NadD inh – NadD (S. aureus) enzyme inhibition; purified NadD enzyme, colorimetric absorbance read-out; inhibition, % at 20 µM; 0.78% of 360,000 active; AID 602399; in the data active = inhibition above about 26%
# STEP block – blocks human striatal-enriched tyrosine phosphatase; P54829; 0.25% of 360,000 active; recombinant STEP, OMFP fluorogenic substrate, fluorescence; inhibition, % at 20 µM; AID 588621;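 active = inhibition at 20 µM, scaled per plate between control wells, above about 37%, limit read from the data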;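 also: 0% = DMSO with enzyme and substrate and 100% = substrate only without enzyme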
#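 Assay system: isolated STEP enzyme / Timing: 20 min at room temperature, dark / Doses: 20 µM, 1% DMSO / Technique: fluorescence intensity, excitation 480 nm, emission 540 nm / Reagent: fluorogenic phosphatase substrate OMFP at 25 µM final / Measure: percent inhibition scaled to no-enzyme and uninhibited-enzyme controls, plate-pattern corrected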
# LMPTP block – blocks human LMPTP phosphatase; inhibition, % at 20 µM; 0.22% of 360,000 active; P24666; recombinant LMPTP-A, OMFP fluorogenic substrate, fluorescence intensity;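 active = compounds that cut the enzyme signal by at least half of the control window in the single-dose screen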;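 also: plate controls were DMSO wells with enzyme plus substrate for no effect and substrate without enzyme for full effect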
# Target sequence (P24666 whole entry, looked up): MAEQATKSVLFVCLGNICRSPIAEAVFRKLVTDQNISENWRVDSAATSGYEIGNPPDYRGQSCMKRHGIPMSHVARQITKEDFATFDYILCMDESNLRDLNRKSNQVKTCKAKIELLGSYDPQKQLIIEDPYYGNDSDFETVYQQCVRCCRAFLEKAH
#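 Test system – LMPTP-A enzyme · Amount – LMPTP-A at 0.625 nM final in the reaction · Buffer or medium – Bis-Tris pH 6.0, DTT, detergent · Reagent – OMFP 400 µM · Doses – single 20 µM dose · Schedule – reaction 50 min, room temperature, dark · Detection – fluorescence intensity of OMFP turnover product · Evaluation – percent inhibition versus substrate-only and uninhibited controls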
# SUMO1 PPI mod – alters human SUMO1 binding to SIM partners | P63165 | SUMO1 binding to a labelled peptide, TR-FRET, 1 h | inhibition, % at 20 µM | 0.33% of 360,000 active; in the data active = inhibition above about 37%
# Target sequence (P63165 whole entry, looked up): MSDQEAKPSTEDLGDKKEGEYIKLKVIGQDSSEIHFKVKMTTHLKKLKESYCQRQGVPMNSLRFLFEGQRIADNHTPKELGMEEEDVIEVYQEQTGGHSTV
# DNMT1 inh – DNMT1 (human) enzyme inhibition; DNMT1 molecular beacon, Hinp1I cleavage, fluorescence; inhibition (reported as % activation of signal), % at 10 µM; 0.83% of 360,000 active; AID 588458; in the data active = inhibition above about 50%
# Scp1 inh – inhibitors of human Scp-1 phosphatase. Q9GZU7. Recombinant Scp1, phosphopeptide, malachite green phosphate absorbance. inhibition, % at 20 µM. 0.88% of 340,000 active;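 active = inhibition above about 50% at 20 µM, limit read from the data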;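 also: plate controls were DMSO wells with enzyme for no effect and wells lacking enzyme for full effect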
# Target sequence (Q9GZU7 76-261 limits assumed): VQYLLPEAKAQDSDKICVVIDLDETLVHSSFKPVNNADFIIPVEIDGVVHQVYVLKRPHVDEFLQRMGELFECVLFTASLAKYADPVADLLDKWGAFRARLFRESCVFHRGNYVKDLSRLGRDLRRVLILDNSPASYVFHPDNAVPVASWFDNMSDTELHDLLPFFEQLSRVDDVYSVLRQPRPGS
#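 Material: truncated SCP-1 phosphatase (76-261aa) / Buffer or medium: 50 mM Tris acetate pH 5.5, 0.005% Tween-20, 10 mM MgCl2 / Compound dosing: one concentration, 20 µM, with 1.0% DMSO / Incubation: 45 min room-temperature reaction, 5 min colour, 30 min stabiliser / Detection: colorimetric free-phosphate detection, absorbance 630 nm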
# DNMT1 confirm – confirmation of human DNMT1 inhibitors. shares compounds with DNMT1 inh. DNMT1 molecular beacon HinP1I cleavage, fluorescence. inhibition, % at 10 µM. 8% of 2,300 active;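 active = average inhibition of at least 30% in the single-concentration confirmation test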
# Beacon interf – shows spectral interference in the DNMT1 beacon assay | shares compounds with DNMT1 inh | DNMT1 molecular beacon spectral interference counterscreen, fluorescence 485/520 | activation (fluorescence interference), % at 10 µM | 1% of 2,300 active | AID 602387;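 active = activation of at least 30% at 10 µM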;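 also: DNMT1 catalytic domain with a HinP1I cleavage step and a FAM/dabcyl DNA beacon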
# An asterisk follows results filed as active; . = no result shown. A selection: hits, their analogues and other compounds. The true share with any hit is near 2.3%.
SMILES,NadD inh,STEP block,LMPTP block,SUMO1 PPI mod,DNMT1 inh,Scp1 inh,DNMT1 confirm,Beacon interf
C=CC[C@@H](CC(=O)N[C@@H](CO)Cc1ccccc1)C(=O)N[C@H](COC(=O)[C@@H](CC=C)Cc1ccc(F)cc1)Cc1ccccc1,0,0,-1,4,62*,-5,0,1
Cc1cc(C(=O)N/N=C/c2cc(Br)c(Br)o2)n[nH]1,0,18,7,-3,64*,46,-1,-1
COc1ccc(/C=N/NC(=O)c2ccc(NC(C)=O)cc2)cc1COc1ccc(F)cc1F,4,1,7,14,77*,24,-2,-6
CCc1cccc2c1NC(=O)C21OCCO1,-2,0,-1,-1,-8,-1,.,.
O=C(N/N=C/c1ccc([N+](=O)[O-])cc1)c1cccnc1,1,-2,1,-27,1,5,.,.
CCO[C@@H]1OC(C(N)=O)=C[C@H](c2ccc(C(F)(F)F)cc2)[C@H]1CCCO,-8,-4,-2,-1,71*,-3,1,0
CC12CCC(=O)N1C(C(=O)N1CCN(S(=O)(=O)c3ccc(F)c(F)c3)CC1)CS2 (configuration not stated),-3,1,-2,0,4,-7,.,.
CN(C)/C=C\C(=C/C(=O)C(F)(F)F)Nc1ccccc1Oc1ccccc1,-6,-2,2,-5,1,4,.,.
CCc1ccc(CN(Cc2cccnc2)C(=O)/C=C/c2ccc(OC)cc2)cc1,17,-1,3,-27,57*,10,2,0
Fc1ccccc1CN1CCC(Cc2ccccc2)CC1,-4,0,-2,0,70*,6,5,5
Oc1c(CN2CCOCC2)cc(CN2CCOCC2)cc1CN1CCOCC1,3,1,-2,4,87*,-8,1,4
COc1ccccc1CCc1nnc(N)s1,-3,3,-2,5,81*,1,1,2
NC(=O)CC(NC(=O)Cc1ccc(Br)cc1)c1ccc(NC2CCCC2)c([N+](=O)[O-])c1 (configuration not stated),-5,3,2,-12,54*,-6,3,2
O=C(NCc1ccco1)c1nc2c(nnn2Cc2ccccc2Cl)c(=O)[nH]1,8,6,0,3,2,-6,.,.
Cc1noc(C)c1CCC(=O)NC1CCCN(Cc2ccc(CC(C)C)cc2)C1 (configuration not stated),3,-2,0,1,53*,-3,1,0
CCOCCCNC(=O)CN1C(=O)c2ccccc2Sc2ncccc21,-5,0,1,-4,2,-4,.,.
CN(CCc1ccccc1)C1CCCN(C(=O)Cn2cccn2)C1 (configuration not stated),-2,0,-1,-2,1,-5,.,.
Cc1ccc(-c2csc3ncn(CC#N)c(=O)c23)cc1,0,-1,1,11,48,8,5,6
CC(Oc1ccccc1)C(=O)N/N=C/c1ccccn1 (configuration not stated),-8,-1,-1,-2,1,-4,.,.
O=[N+]([O-])c1ccc(C=NNC(=S)Nc2ccc(F)cc2)cc1,1,-1,3,-10,14,-7,.,.
NC(=O)Cn1c(=O)n(Cc2ccco2)c(=O)c2c3c(sc21)CCCCC3,3,16,8,12,83*,71*,3,0
Cc1cccc(-n2cnc(C(=O)N/N=C\c3ccc(Br)cc3)c2)n1,2,3,1,0,52*,-2,2,-2
O=C(COC(=O)c1ccccc1O)Nc1ncc(Cl)cc1Cl,9,0,1,24,64*,25,12,4
COc1ccc2cc(OCC(=O)NNC(=O)Nc3ccc(C(C)=O)cc3)ccc2c1,-7,6,23,-18,72*,0,6,-3
COc1ccc(CCn2c(C3CCCCC3)nc3c(c(=O)c4ccccc4n3C)c2=O)cc1OC,6,14,24,41*,63*,10,-2,2
SMILES,NadD inh,STEP block,LMPTP block,SUMO1 PPI mod,DNMT1 inh,Scp1 inh,DNMT1 confirm,Beacon interf
Cc1ccc(CNC(=O)c2ccc(N3CCC4(CC3)CC(c3ccccc3)=NO4)c(NC(=O)c3ccccc3)c2)cc1,20,2,4,5,-2,1,.,.
C=CC[C@@H](CC(=O)N[C@H](CO)Cc1ccccc1)C(=O)NC[C@@H](OC(=O)[C@@H](CC=C)Cc1ccc(F)cc1)c1ccccc1,-2,-1,0,3,77*,0,0,5
CCC1CCC(C(=O)NNC(=O)c2cc(-c3ccco3)[nH]n2)CC1 (configuration not stated),-2,3,0,2,51*,11,2,6
CCc1nn(C(CC)C(=O)NCc2cccc(OC)c2)c(=O)c2cc3occc3n12 (configuration not stated),-6,2,2,-4,0,-14,.,.
O=C(c1cc(=O)c2ccccc2o1)N1CCCc2ccccc21,-3,-2,0,-3,84*,-7,4,5
COc1ccc(NC(=O)CN2C(=O)S/C(=C/c3cccn3-c3ccc(C(=O)O)cc3)C2=O)cc1,11,86*,77*,14,78*,.,12,-1
O=C(O)C/C(=C\c1cc(Cl)c2c(c1)OCO2)c1nc2ccccc2s1,3,0,10,-13,53*,28,16,8
O=C(COC(=O)CNC(=O)c1ccc(-c2ccccc2)cc1)NCc1ccco1,5,-2,0,-3,3,13,.,.
CC(C)C(NC(=O)c1c(F)cccc1F)C(=O)N1CCN(S(=O)(=O)/C=C/c2ccccc2)CC1 (configuration not stated),-1,-3,0,1,-2,-5,.,.
COc1cccc(C2CC(=O)N3CN(c4cccc(Cl)c4C)CSC3=C2C#N)c1OC (configuration not stated),5,0,2,7,-14,13,.,.
Cc1ccc(CNc2ccc3nnc(-c4ccccc4)n3n2)cc1,5,0,4,17,74*,0,4,0
